This is a sample that favours compounds with a hit; in the whole collection about 2.2% have one here.
DTT redox prof = compounds producing H2O2 with reducing agent – biochemical, NIH compound library profiling, artefact control for MLSCN library redox annotation, primary screen. 200,000 compounds, 0.03% hits. activation, % at 10 µM. DTT-dependent redox cycling H2O2, phenol red/HRP absorbance; 100% = 100 µM peroxide control, 0% = buffer. AID 878;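 active = activation of at least 50% relative to the plate's high and low controls in the primary single-dose screen; inactive = activation below 50%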;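 also: compound incubated with DTT at 0.8 mM final as the reducing agent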
PKD1 kinase inh = blocks activity of human protein kinase D1 | PKD1 kinase fluorescence polarization assay | inhibition, % (test concentration not listed) | 200,000 compounds, 0.056% hits | AID 797; in the data active = inhibition above about 50%
Wee1 stabilizer = human Wee1 degradation inhibition, primary screen. P30291. HeLa Luc-Wee1K328M stability, luciferase luminescence; 100% = proteasome inhibitor MG132 effect. reporter increase, % at 5 µM. 220,000 compounds, 1.2% hits. AID 1321;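 active = activation above the mean of all tested compounds plus 3 SD, set per screening run, cut at about 8.8% in these data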;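 also: cells exposed to compound for 20 h before luminescence read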
RBBP9 inh = human RBBP9 hydrolase inhibition; O75884; recombinant RBBP9, FP-Rh probe fluorescence polarization; inhibition, % at 7.94 µM; 220,000 compounds, 0.2% hits; AID 1515;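 active = inhibition above the campaign mean of all tested compounds plus 3 SD, cut at about 14% in these data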
Target sequence (O75884 whole entry, looked up): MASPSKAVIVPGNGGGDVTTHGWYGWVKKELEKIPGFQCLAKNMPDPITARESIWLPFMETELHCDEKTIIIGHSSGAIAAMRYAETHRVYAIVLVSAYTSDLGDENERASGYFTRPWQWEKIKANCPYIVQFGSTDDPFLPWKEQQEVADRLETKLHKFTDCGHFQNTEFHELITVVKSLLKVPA
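Test system: recombinant human RBBP9; Timing: 30 min then 45 min, 25 °C; Detection: fluorescence polarization; Control set: RBBP9 with DMSO as uninhibited control, no-protein wells as full inhibition; Compound dosing: one concentration, 7.94 µM nominal, 0.794% DMSO; Probe or stimulus: FP-Rh activity-based probe, 375 nM before mixing.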
Arbovirus anti = blocks arbovirus infection. inhibition, % at 10 µM. 200,000 compounds, 0.37% hits. arbovirus infection cell-based antiviral screen; in the data active = inhibition above about 30%
p97 inhibitor = inhibitors of human p97 ATPase. inhibition, % at 8 µM. AID 1481. 220,000 compounds, 0.42% hits. recombinant p97 ATPase, Kinase-Glo ATP luminescence, 3 h. P55072; in the data active = inhibition above about 15%
p97 confirm = confirmation of human p97 ATPase inhibitors | shares compounds with p97 inhibitor | recombinant p97 ATPase, Kinase-Glo ATP luminescence | inhibition, % at 8 µM | 760 compounds, 44% hits | AID 1517;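 active = percent inhibition of p97 ATPase above a set limit, the primary screen's mean plus 3 SD, cut at about 15% in these data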
Hits are given with their value; – = inactive; · = no result given.

SMILES | DTT redox prof | PKD1 kinase inh | Wee1 stabilizer | RBBP9 inh | Arbovirus anti | p97 inhibitor | p97 confirm
CCc1cc(/C(Cc2ccccn2)=N\O)c(O)cc1O | – | – | – | – | – | – | ·
Cc1ccc(NC(=O)COC(=O)C2=COCCO2)cc1 | – | – | – | – | – | – | ·
CCCCNC(=O)C1CCN(S(=O)(=O)N2CCOCC2)CC1 | – | – | – | – | – | – | ·
O=C(CSc1cccc(C(F)(F)F)c1)Nc1ccc(Cl)cc1Cl | – | – | – | – | – | – | ·
CCOC(=O)/C(C(N)=NCCO)=C(/O)c1ccccc1 | – | – | – | – | – | 24 | –
C(=N\Nc1nc2ccccc2[nH]1)/c1cccc2cccnc12 | · | · | – | – | · | 20 | –
C/C(=N\O)c1cc(Cl)ccc1O | · | · | – | – | · | – | ·
N#Cc1c(-c2cccs2)cc(-c2cccs2)[nH]c1=O | · | · | – | – | · | 16 | 15
CCOC(=O)C1Cc2ccccc2CN1 (stereo unspecified) | – | – | – | – | – | 15 | –
COc1ccc2nc(-c3ccc(Cl)cc3)cc(C(=O)O)c2c1 | · | · | – | – | · | – | ·
Cc1ccccc1C(=O)O/N=C(\N)c1ccncc1 | – | – | – | – | – | – | ·
N#C/C(=C\c1ccc([N+](=O)[O-])o1)c1nc2ccccc2[nH]1 | – | – | – | – | – | 21 | 36
CN(C)CCCn1c(N)c(C#N)c2nc3ccccc3nc21 | · | · | – | – | · | 32 | –
CC1=NN(c2ccc(Cl)cc2)C(=O)C1C(c1cccc(O)c1)c1c(C)[nH]n(-c2ccc(Cl)cc2)c1=O (stereo unspecified) | – | – | – | – | – | 17 | –
C(=N\Nc1nc2ccccc2[nH]1)/c1c[nH]c2ccccc12 | – | – | – | – | – | 15 | –
CCCCCCN=C(C)c1ccccc1O | · | · | – | – | · | – | ·
O=C(Nn1c(-c2ccncc2)nc2ccccc2c1=O)c1ccc([N+](=O)[O-])cc1Cl | – | – | – | – | – | – | ·
COc1ccc(-c2nc(-c3ccc(NC(=O)c4ccc(Br)o4)cc3)no2)cc1OC | – | – | – | – | – | 17 | –
COc1ccc(CC(=O)NNC2=Nc3cccc4cccc2c34)cc1OC | · | · | – | – | · | – | ·
CC1=NN(c2ccc(Cl)c(C(=O)O)c2)C(=O)C1 | – | – | – | – | – | 34 | –
Cc1occc1C(=O)N/N=C/C=C\c1ccccc1[N+](=O)[O-] | – | – | – | – | – | – | ·
CC(C)N1C(=O)/C(=C\c2nc3ccccc3c(=O)[nH]2)c2ccccc21 | – | – | – | – | – | – | ·
OC(CNCCC1C=Nc2ccccc21)Cn1c2ccc(Cl)cc2c2cc(Cl)ccc21 (stereo unspecified) | – | – | – | – | – | 26 | 26
Cc1cc(C)n(CC(=O)c2cccc(N)c2)n1 | – | – | – | – | – | – | ·
CC(C)Nc1ccc(Nc2ccnc3cc4ccccc4cc23)cc1 | · | · | – | – | · | 29 | 33
SMILES | DTT redox prof | PKD1 kinase inh | Wee1 stabilizer | RBBP9 inh | Arbovirus anti | p97 inhibitor | p97 confirm
CCOC(=O)c1c(C(F)(F)C(F)(F)C(F)(F)C(F)(F)F)n[nH]c1C | – | – | – | – | – | – | ·
CCc1nc(N2CCN(S(C)(=O)=O)CC2)c2c3c(sc2n1)CCCC3 | – | – | – | – | – | – | ·
O=C1NC(=Nc2ccc(O)cc2)S/C1=C\C=C\c1ccco1 | · | · | – | – | · | 36 | 31
Oc1ccc2ccccc2c1C=NC12CN3CCN(CN(C3)C1)C2 | – | – | – | – | – | 20 | 21
CCOc1ncccc1C(=O)OCC(=O)Nc1c(C)cccc1C | – | – | – | – | – | – | ·
O=C1OC(=O)C2C1[C@@H]1CC[C@H]2O1 (stereo partly specified) | – | – | – | – | – | 16 | –
COc1ccc(OC)c(Nc2nc(N)nc(CCl)n2)c1 | · | · | – | – | · | 25 | 25
Cc1c(Br)c(=O)oc2c(Br)c(O)c(O)cc12 | – | – | – | – | – | 24 | 31
Cc1nc(CN(C)C(=O)c2ccccc2OC2CCN(S(C)(=O)=O)CC2)cs1 | – | – | – | – | – | – | ·
O=C(Nc1ccccc1OC(F)F)c1ccccc1 | – | – | – | – | – | 16 | –
O=C(NCCc1ccccc1)c1ccccc1F | – | – | – | – | – | – | ·
Cc1cnc(C(=O)Oc2c(C)ccc(C)c2C)cn1 | – | – | – | – | – | – | ·
Cc1ccc(-n2nc(-c3ccc(OC(F)(F)F)cc3)cc2N)cc1C | · | · | – | – | · | – | ·
O=C(Nc1ccc(S(=O)(=O)Nc2nccs2)cc1)c1ccc(N2C(=O)c3ccccc3C2=O)cc1 | – | – | – | – | – | – | ·
CCNc1nc(ON=C(C)C)nc(N(C)C)n1 | – | – | – | – | – | – | ·
C[n+]1cccc2c(Br)ccc([O-])c21 | · | · | – | – | · | 45 | –
COc1ccc(NC(=O)C(Cl)=C(Cl)Cl)cn1 | – | – | – | – | – | 28 | 35
COc1cccc(Nc2nc(N)nc(CCl)n2)c1 | · | · | – | – | · | 18 | 17
O=C(NCc1ccco1)c1sc(=S)n2c1[nH]c(=O)c1ccccc12 | – | – | – | – | – | 15 | 25
Cc1ccc(C(=O)NC(=S)Nc2ccc(NC(=O)c3cccs3)cc2)cc1[N+](=O)[O-] | – | – | – | – | – | – | ·
Cc1cc(C2=NNC(=NCCc3ccccc3)SC2)c(C)n1-c1c(C)n(C)n(-c2ccccc2)c1=O | · | · | – | – | · | 16 | –
COc1ccccc1Nc1nc(N)nc(CCl)n1 | · | · | – | – | · | – | ·
CCN(CC)S(=O)(=O)c1cccc(C(=O)N/N=C(\C)c2ccc(O)cc2O)c1 | – | – | – | – | – | 22 | 22
CC(Sc1nc2scc(-c3ccccc3)c2c(=O)[nH]1)C(=O)NC(N)=O (stereo unspecified) | · | · | – | – | · | 15 | 24
Cc1ccc(S(=O)(=O)N2CCOCC2)cc1C(=O)Nc1ccc(-c2cn3ccsc3n2)cc1 | – | – | – | – | – | 17 | 21
SMILES | DTT redox prof | PKD1 kinase inh | Wee1 stabilizer | RBBP9 inh | Arbovirus anti | p97 inhibitor | p97 confirm
O=[N+]([O-])c1cc(CN2CCCC2)ccc1Sc1ccc(Cl)cc1 | – | – | – | – | – | – | ·
COC(=O)CC/C(=N/Nc1ccc(Cl)c(Cl)c1)C(=O)OC | – | – | – | – | – | – | ·
O=C(CC1CCCC1)Nc1ccc2c(c1)CCC2 | – | – | – | – | – | 46 | –
CCN(c1ccccc1)S(=O)(=O)c1cc(C(=O)Oc2ccc3c(C)cc(=O)oc3c2)ccc1C | – | – | – | – | – | – | ·
Cc1c(O)ccc(-c2[nH]ncc2-c2nc3ccccc3s2)c1O | – | – | – | – | – | – | ·
Cc1cc(=O)n(C2CCS(=O)(=O)C2)[nH]1 (stereo unspecified) | – | – | – | – | – | 24 | –
Cc1c(C(=O)c2no[n+]([O-])c2C(=O)c2cnn(C)c2C)cnn1C | – | – | – | – | – | 34 | 36
c1ccc2oc(-c3csc(NCC4CCCO4)n3)cc2c1 (stereo unspecified) | – | – | – | – | – | – | ·

Compound activity deposited in PubChem BioAssay by several laboratories.
